In article PMC3608738 (Antiviral research, 2012):

Columns and labels:
WNV MTase [1] = target: T1, WNV MTase (West Nile virus, UniProt Q9Q6P4); experiment: In vitro 2'-O methylation inhibition assay; type: biochemical
Procedure, shortened: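 2'-O methylation is followed as conversion of m7G*pppA-RNA to m7G*pppAm-RNA. Each reaction contains 1.5 μM WNV MTase, 80 μM SAM, 0.36 μM m7G*pppA-RNA substrate and a range of test compound concentrations. Products are digested with nuclease P1, and the caps are separated by TLC and quantified by PhosphorImager. Activity is taken from m7G*pppA versus m7G*pppAm, with no-compound activity set at 100%. IC50 comes from a dose–response fit; Ki comes from Cheng-Prusoff.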

hRNMTase = hRNMTase (Homo sapiens, UniProt O43148); experiment: [3H]SAM competition binding assay
WNV MTase [2] = target: T1, WNV MTase; experiment: In vitro N7 methylation inhibition assay; type: biochemical
WNV (NY99) = experiment: Viral titer reduction assay; type: cell-based, West Nile virus; settings: A549 cells, WNV MOI 0.1, 42 h
Procedure, shortened: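 About 2 × 10^5 A549 cells per well are treated 24-30 h after seeding, in triplicate. Test compound, made at 2X in medium with 2% DMSO, is added, followed immediately by WNV NY99 at MOI 0.1 PFU/cell. After 42 h at 37°C, culture fluid is titred by plaque assay on confluent Vero monolayers under a 0.6% agar overlay with a neutral red second overlay. EC50 comes from nonlinear regression of the dose–response curve.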

[3] = target: human guanine N-7 RNA MTase (hRNMTase) (Homo sapiens, UniProt O43148); experiment: Inhibition of human RNA MTase; type: biochemical
WNV MTase [4] = target: T1, WNV MTase; experiment: [3H]SAM competition binding assay; settings: positive control, dose response
Procedure, shortened: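 For G-25 filtration SAM competition, 0.6 μM WNV MTase is mixed with [methyl-3H]-SAM (about 14.1 nM final) and a 3-fold dilution series of test compound starting at 60 μM. Mixtures stand 2 h at room temperature and are spun through G-25 mini-columns. The eluted MTase-bound 3H is quantified by scintillation counting. Points are run in duplicate.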

T1 sequence (Q9Q6P4 2529-2794): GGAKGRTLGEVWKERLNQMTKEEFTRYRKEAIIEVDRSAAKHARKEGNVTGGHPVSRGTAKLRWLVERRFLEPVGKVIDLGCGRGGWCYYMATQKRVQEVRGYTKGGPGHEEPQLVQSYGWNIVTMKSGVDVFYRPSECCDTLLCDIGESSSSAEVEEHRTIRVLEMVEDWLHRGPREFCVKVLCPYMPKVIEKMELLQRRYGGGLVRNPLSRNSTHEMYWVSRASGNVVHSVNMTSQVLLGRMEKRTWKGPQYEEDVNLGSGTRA
Chain of human guanine N-7 RNA MTase (hRNMTase) (O43148 whole entry): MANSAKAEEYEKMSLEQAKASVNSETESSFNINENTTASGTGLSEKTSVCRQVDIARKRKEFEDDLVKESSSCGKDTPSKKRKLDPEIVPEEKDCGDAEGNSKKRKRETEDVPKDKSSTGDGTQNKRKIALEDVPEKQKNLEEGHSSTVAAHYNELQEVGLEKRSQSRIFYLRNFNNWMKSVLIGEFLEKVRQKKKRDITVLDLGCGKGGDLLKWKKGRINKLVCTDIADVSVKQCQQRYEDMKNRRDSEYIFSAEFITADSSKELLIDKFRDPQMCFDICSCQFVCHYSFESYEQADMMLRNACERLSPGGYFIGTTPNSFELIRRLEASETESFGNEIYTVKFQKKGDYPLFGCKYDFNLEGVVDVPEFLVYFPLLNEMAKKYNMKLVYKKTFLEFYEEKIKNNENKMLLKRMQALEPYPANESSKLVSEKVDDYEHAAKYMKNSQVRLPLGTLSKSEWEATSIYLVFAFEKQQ
Chain of hRNMTase (O43148 whole entry): as above

## CCOC(=O)[C@@](C)(O)[C@@H]1C[C@@H](CO[Si](c2ccccc2)(c2ccccc2)C(C)(C)C)O[C@H]1n1cc(F)c(=O)[nH]c1=O [GRL-003]
WNV MTase [1]; dose-response curve of 2'-O MTase inhibition
  Hill coef. (2'-O): 2.8
WNV MTase [1]; relative to GRL-001
  Fold lower Ki than GRL-001 (2'-O inhibition): 12 fold
hRNMTase; 300 μM compound
  Inhibition of [3H]SAM binding to hRNMTase (in words): did not inhibit
WNV MTase [2]
  Inhibition of N-7 MTase activity (in words): only moderately inhibited
WNV MTase [2]; dose-response curve of N-7 MTase inhibition
  Hill coef. (N-7): 0.9
WNV MTase [2]; relative to GRL-001
  Fold lower Ki than GRL-001 (N-7 inhibition): 5 fold
WNV (NY99)
  Concentration giving one logarithmic order of reduction in the WNV replication: 50 μM
[3]; even at 300 μM compound concentration
  Inhibition of hRNMTase activity (in words): did not inhibit

## Nc1ncnc2c1ncn2[C@@H]1O[C@H](C[C@@H](N)CC[C@H](N)C(=O)O)[C@@H](O)[C@H]1O [SIN, Sinefungin, reference compound]
hRNMTase; control, dose response
  Inhibition of [3H]SAM binding to hRNMTase (in words): decreased the SAM binding very efficiently
WNV MTase [4]
  Inhibition of 3H-labeled SAM-MTase complex formation (in words): very efficiently in a dose-dependent manner
[3]
  IC50: ~41.2 µM
